According to ChEMBL document CHEMBL1142071, “Coproduction of novel 16S rRNA methylase RmtD and metallo-beta-lactamase SPM-1 in a panresistant Pseudomonas aeruginosa isolate from Brazil” (2007):
Converted amounts (≈) assume the structure as drawn.

Legend:
Assay type in all cases: functional
Pseudomonas aeruginosa = assay: Antimicrobial activity against Pseudomonas aeruginosa PA0905
Procedure, shortened: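 The clinical urine isolate was collected in 2005 in Sorocaba, Brazil. Aminoglycoside MICs were determined by CLSI agar dilution, with E. coli ATCC 25922 as the control strain. β-Lactam, ciprofloxacin and colistin MICs were determined by Etest.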

Escherichia coli [1] = assay: Antimicrobial activity against Escherichia coli XL1-Blue pPA95S29
Procedure, shortened: (§1)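 Aminoglycoside MICs were determined by CLSI agar dilution, with E. coli ATCC 25922 as the control strain. The host was E. coli XL1-Blue carrying pBluescript II SK(+), either as vector alone or as a ligated Sau3AI partial digest of the cloned resistance plasmid. Transformants were selected on LB agar with 50 μg/ml ampicillin plus 10 μg/ml amikacin.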

Escherichia coli [2] = assay: Antimicrobial activity against Escherichia coli XL1-Blue [pBluescript 2 SK(+); procedure, shortened: as §1

Row | SMILES | MIC (Pseudomonas aeruginosa) [µg/mL] | MIC (Escherichia coli [1]) [µg/mL] | MIC (Escherichia coli [2]) [µg/mL]
1 | NCC[C@H](O)C(=O)N[C@@H]1C[C@H](N)[C@@H](O[C@H]2O[C@H](CN)[C@@H](O)[C@H](O)[C@H]2O)[C@H](O)[C@H]1O[C@H]1O[C@H](CO)[C@@H](O)[C@H](N)[C@H]1O [AMIKACIN] | > 256 | > 256 | 0.5 (≈ 0.854 µM)
2 | CN[C@@H]1[C@@H](O[C@H]2O[C@H](CO)[C@@H](N)[C@H](O)[C@H]2O)OC2C[C@@H](N)[C@@H](O[C@H]3[C@H](O)[C@@H](O)[C@H](N)C[C@@H]3N)OC2[C@@H]1O (some centres undefined) [APRAMYCIN] | 32 (≈ 59.3 µM) | 2 (≈ 3.71 µM) | 2 (≈ 3.71 µM)
3 | NCC[C@H](O)C(=O)N[C@@H]1C[C@H](N)[C@@H](O[C@H]2O[C@H](CN)CC[C@H]2N)[C@H](O)[C@H]1O[C@H]1O[C@H](CO)[C@@H](O)[C@H](N)[C@H]1O [ARBEKACIN] | > 256 | > 256 | 0.25 (≈ 0.452 µM)
4 | C[C@H]1[C@H](NC(=O)/C(=N\OC(C)(C)C(=O)O)c2csc(N)n2)C(=O)N1S(=O)(=O)O [AZTREONAM] | 8 (≈ 18.4 µM) | – | –
5 | CO/N=C(\C(=O)N[C@@H]1C(=O)N2C(C(=O)[O-])=C(C[N+]3(C)CCCC3)CS[C@H]12)c1csc(N)n1 [CEFEPIME] | > 256 | – | –
6 | CC(C)(O/N=C(\C(=O)N[C@@H]1C(=O)N2C(C(=O)[O-])=C(C[n+]3ccccc3)CS[C@H]12)c1csc(N)n1)C(=O)O [CEFTAZIDIME] | > 256 | – | –
7 | O=C(O)c1cn(C2CC2)c2cc(N3CCNCC3)c(F)cc2c1=O [CIPROFLOXACIN] | > 32 | – | –
8 | NC[C@@H]1O[C@H](O[C@H]2[C@@H](O)[C@H](O[C@@H]3[C@@H](O)[C@H](N)C[C@H](N)[C@H]3O[C@H]3O[C@H](CN)[C@@H](O)[C@H](O)[C@H]3N)O[C@@H]2CO)[C@H](N)[C@@H](O)[C@@H]1O [FRAMYCETIN] | 64 (≈ 104 µM) | 0.12 (≈ 0.195 µM) | 0.12 (≈ 0.195 µM)
9 | C[C@@H](O)[C@H]1C(=O)N2C(C(=O)O)=C(SCCNC=N)C[C@H]12 [IMIPENEM ANHYDROUS] | > 32 | – | –
10 | C[C@@H](O)[C@H]1C(=O)N2C(C(=O)O)=C(S[C@@H]3CN[C@H](C(=O)N(C)C)C3)[C@H](C)[C@H]12 [MEROPENEM] | > 32 | – | –
11 | CN[C@@H]1[C@H](O[C@H]2[C@H](O[C@H]3[C@H](O)[C@@H](O)[C@H](N=C(N)N)[C@@H](O)[C@@H]3N=C(N)N)O[C@@H](C)[C@]2(O)C=O)O[C@@H](CO)[C@H](O)[C@H]1O [STREPTOMYCIN] | 128 (≈ 220 µM) | 1 (≈ 1.72 µM) | 0.5 (≈ 0.86 µM)
12 | NC[C@H]1O[C@H](O[C@H]2[C@H](O)[C@@H](O[C@H]3O[C@H](CO)[C@@H](O)[C@H](N)[C@H]3O)[C@H](N)C[C@@H]2N)[C@H](N)C[C@@H]1O [TOBRAMYCIN] | 256 (≈ 548 µM) | 64 (≈ 137 µM) | 0.06 (≈ 0.128 µM)
